The record followed here is PMC2872052 (Peptides, 2010).

Where a SMILES comes first, the peptide text is derived from it. [ ]: non-standard residue; d: D form.

The test concerns the target wild type rat secretin receptor (Rattus norvegicus, UniProt P23811). Briefly: cAMP responses in secretin receptor-bearing CHO-SecR cells. The format is cell-based. As to conditions: for agonist (biological) activity at the secretin receptor, in words: cAMP responses in CHO-SecR cells, relative to maximal response to secretin. In a few lines:
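CHO cells stably expressing wild-type rat secretin receptor, grown 48 h at ~8,000 cells/well, washed twice in PBS, then stimulated 30 min at 37 °C with increasing test-compound concentrations in Krebs-Ringers/HEPES pH 7.4 with 0.2% BSA, 0.1% bacitracin and 1 mM IBMX. Lysis in 6% ice-cold perchloric acid, neutralised to pH 6, cAMP by LANCE. Normalised to maximal secretin response; three experiments in duplicate.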

Sequence of wild type rat secretin receptor (P23811 26-449): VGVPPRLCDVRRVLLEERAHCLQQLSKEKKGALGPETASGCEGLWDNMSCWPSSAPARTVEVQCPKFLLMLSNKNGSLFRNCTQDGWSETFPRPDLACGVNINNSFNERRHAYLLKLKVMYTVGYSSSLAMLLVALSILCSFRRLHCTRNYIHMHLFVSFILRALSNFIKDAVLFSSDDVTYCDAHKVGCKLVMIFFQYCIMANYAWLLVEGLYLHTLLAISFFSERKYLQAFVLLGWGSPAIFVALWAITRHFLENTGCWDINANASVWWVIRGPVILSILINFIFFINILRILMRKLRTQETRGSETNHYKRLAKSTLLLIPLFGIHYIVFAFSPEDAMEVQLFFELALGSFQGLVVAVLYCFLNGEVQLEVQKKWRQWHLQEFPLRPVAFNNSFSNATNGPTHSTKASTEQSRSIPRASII

A word on the EC50: it is the concentration needed to bring the measured effect to its halfway point. Read a high EC50 as a need for much substance. `C[C@@H]1NC(=O)[C@H](C)NC(=O)[C@@H](C)NC(=O)[C@H](C)NC(=O)[C@H](CC(=O)O)NC(=O)[C@H](Cc2c[nH]c3ccccc23)NC1=O` [c[AAWDAa]] (cyclo(AAWDA[dA])): the EC50 was 23 ± 5.3 µM and the “agonist (biological) activity at the secretin receptor, in words” value is listed as “full agonist activity”.

For the compound `C[C@@H]1NC(=O)[C@H](C)NC(=O)[C@H](CC(=O)O)NC(=O)[C@H](Cc2c[nH]c3ccccc23)NC(=O)[C@H](C)NC(=O)[C@@H](C)NC1=O` [c[AWDAAa]] (cyclo(AA[dA]AWD)), the EC50 came to 21 ± 4.2 µM and the “agonist (biological) activity at the secretin receptor, in words” value is listed as “full agonist activity”.

`O=C(O)C[C@@H]1NC(=O)[C@H](Cc2c[nH]c3ccccc23)NC(=O)[C@H](CC(=O)O)NC(=O)[C@H](Cc2c[nH]c3ccccc23)NC(=O)[C@@H](CC(=O)O)NC(=O)[C@H](Cc2c[nH]c3ccccc23)NC1=O` [c[WDWDWd]] (cyclo(DWDW[dD]W)) came in with an EC50 of 11.7 ± 3 µM.
